In ChEMBL document CHEMBL1137675, “Convenient one-pot synthesis of novel 2-substituted benzimidazoles, tetrahydrobenzimidazoles and imidazoles and evaluation of their in vitro antibacterial and antifungal activities” (2009):
In brackets after ≈: the same amount, converted by molar mass.

Tests used:
Salmonella typhimurium = test: Antibacterial activity against Salmonella Typhimurium MTCC 98 at 37 degC after 24 hrs by filter paper disk method; type: functional, Salmonella enterica subsp. enterica serovar Typhimurium; settings: for MIC: Salmonella enterica, MTCC 98, 24 h
Summary of the method: (§1)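 Compounds were taken from a 1 mg/ml DMSO stock and serially diluted two-fold over a 300 to 18.75 range, then loaded onto sterile 8 mm paper discs. Bacteria were grown overnight in nutrient broth at 37 °C, pelleted, and resuspended in sterile NSS to 10⁵ cfu/ml. About 0.1 ml was spread on NA plates. Plates were incubated 24 h at 37 °C with a solvent control disc, and inhibition zone diameter was read in mm.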

Bacillus subtilis = test: Antibacterial activity against Bacillus subtilis ATCC 6051 at 37 degC after 24 hrs by filter paper disk method; type: functional; settings: for MIC: Bacillus subtilis, ATCC 6051, 24 h; summary of the method: as §1
Staphylococcus aureus = test: Antibacterial activity against Staphylococcus aureus MSSA 22 at 37 degC after 24 hrs by filter paper disk method; type: functional; settings: for MIC: Staphylococcus aureus, MSSA 22, 24 h; summary of the method: as §1
Escherichia coli = test: Antibacterial activity against Escherichia coli K-12 at 37 degC after 24 hrs by filter paper disk method; type: functional; settings: for MIC: Escherichia coli, K-12, 24 h; summary of the method: as §1
Candida albicans = test: Antifungal activity against Candida albicans IOA-109 at 37 degC after 18 to 48 hrs; type: functional; settings: for MIC: Candida albicans, IOA-109
Aspergillus niger = test: Antifungal activity against Aspergillus niger at 28 degC after 72 hrs; type: functional; settings: for MIC: Aspergillus niger, 72 h
Summary of the method: (§2)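 Filamentous fungi were kept on SDA at 28 °C. Spores from 7-day cultures were suspended in sterile normal saline to about 10⁵ cfu/ml, and about 0.1 ml was spread on SDA plates. Compounds were serially diluted two-fold in DMSO and impregnated on 8 mm discs, with a solvent control disc on each plate. Plates were held at 28 °C for 72 h or more, and inhibition zone diameter was read in mm.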

Trichoderma viride = test: Antifungal activity against Trichoderma viride at 28 degC after 72 hrs; type: functional; settings: for MIC: Trichoderma viride, 72 h; summary of the method: as §2
Penicillium sp. = test: Antifungal activity against Penicillium sp. at 28 degC after 72 hrs; type: functional; settings: for MIC: Penicillium sp., 72 h; summary of the method: as §2
Helminthosporium = test: Antifungal activity against Helminthosporium oryzae 2537 ICAR at 28 degC after 72 hrs; type: functional; settings: for MIC: Helminthosporium, 72 h; summary of the method: as §2

| Structure (SMILES) | diameter of the inhibition zone (DIZ) (Salmonella typhimurium) [mm] | MIC (Salmonella typhimurium) [µg/mL] | diameter of the inhibition zone (DIZ) (Bacillus subtilis) [mm] | MIC (Bacillus subtilis) [µg/mL] | diameter of the inhibition zone (DIZ) (Staphylococcus aureus) [mm] | MIC (Staphylococcus aureus) [µg/mL] | diameter of the inhibition zone (DIZ) (Escherichia coli) [mm] | MIC (Escherichia coli) [µg/mL] | diameter of the inhibition zone (DIZ) (Candida albicans) [mm] | MIC (Candida albicans) [µg/mL] | diameter of the inhibition zone (DIZ) (Aspergillus niger) [mm] | MIC (Aspergillus niger) [µg/mL] | diameter of the inhibition zone (DIZ) (Trichoderma viride) [mm] | MIC (Trichoderma viride) [µg/mL] | diameter of the inhibition zone (DIZ) (Penicillium sp.) [mm] | MIC (Penicillium sp.) [µg/mL] | diameter of the inhibition zone (DIZ) (Helminthosporium) [mm] | MIC (Helminthosporium) [µg/mL] |
| --- | --- | --- | --- | --- | --- | --- | --- | --- | --- | --- | --- | --- | --- | --- | --- | --- | --- | --- |
| CCCCCCCC/C=C\CCCCCCCc1nc2ccccc2[nH]1 | 14 | 75 (≈ 212 µM) | 21 | 75 (≈ 212 µM) | 18 | 150 (≈ 423 µM) | 16 | 150 (≈ 423 µM) | 19 | 75 (≈ 212 µM) | 16 | 150 (≈ 423 µM) | 6 | 75 (≈ 212 µM) | 18 | 75 (≈ 212 µM) | 12 | 150 (≈ 423 µM) |
| CCCCCC[C@@H](O)C/C=C\CCCCCCCc1nc2cc(Cl)ccc2[nH]1 | 17 | 37.5 (≈ 92.6 µM) | 19 | 75 (≈ 185 µM) | 21 | 37.5 (≈ 92.6 µM) | 18 | 75 (≈ 185 µM) | 18 | 37.5 (≈ 92.6 µM) | 14 | 37.5 (≈ 92.6 µM) | 9 | 37.5 (≈ 92.6 µM) | 19 | 37.5 (≈ 92.6 µM) | 14 | 75 (≈ 185 µM) |
| CCCCC/C=C\CC[C@H](O)CCCCCCCc1nc2cc([N+](=O)[O-])ccc2[nH]1 | 13 | 37.5 (≈ 90.2 µM) | 22 | 37.5 (≈ 90.2 µM) | 19 | 37.5 (≈ 90.2 µM) | 18 | 37.5 (≈ 90.2 µM) | 19 | 37.5 (≈ 90.2 µM) | 14 | 37.5 (≈ 90.2 µM) | 9 | 37.5 (≈ 90.2 µM) | 19 | 37.5 (≈ 90.2 µM) | 14 | 75 (≈ 180 µM) |
| CCCCCCCC/C=C/CCCCCCCc1nc2cc([N+](=O)[O-])ccc2[nH]1 | 11 | 37.5 (≈ 93.8 µM) | 20 | 37.5 (≈ 93.8 µM) | 21 | 37.5 (≈ 93.8 µM) | 20 | 75 (≈ 188 µM) | 19 | 37.5 (≈ 93.8 µM) | 15 | 37.5 (≈ 93.8 µM) | 8 | 37.5 (≈ 93.8 µM) | 18 | 37.5 (≈ 93.8 µM) | 12 | 75 (≈ 188 µM) |
| CCCCC/C=C\CC[C@H](O)CCCCCCCc1nc2cc(Cl)ccc2[nH]1 | 17 | 37.5 (≈ 92.6 µM) | 20 | 75 (≈ 185 µM) | 21 | 37.5 (≈ 92.6 µM) | 19 | 37.5 (≈ 92.6 µM) | 18 | 37.5 (≈ 92.6 µM) | 14 | 37.5 (≈ 92.6 µM) | 8 | 37.5 (≈ 92.6 µM) | 19 | 37.5 (≈ 92.6 µM) | 14 | 75 (≈ 185 µM) |
| CCCCC/C=C\CC[C@H](O)CCCCCCCc1nc2c([nH]1)CCCC2 | 13 | 75 (≈ 200 µM) | 23 | 75 (≈ 200 µM) | 16 | 75 (≈ 200 µM) | 16 | 150 (≈ 400 µM) | 19 | 75 (≈ 200 µM) | 12 | 37.5 (≈ 100 µM) | 8 | 37.5 (≈ 100 µM) | 17 | 75 (≈ 200 µM) | 11 | 150 (≈ 400 µM) |
| C=CCCCCCCCCc1nc2c([nH]1)CCCC2 | 11 | 75 (≈ 288 µM) | 18 | 75 (≈ 288 µM) | 18 | 75 (≈ 288 µM) | 17 | 37.5 (≈ 144 µM) | 18 | 75 (≈ 288 µM) | 12 | 37.5 (≈ 144 µM) | 7 | 37.5 (≈ 144 µM) | 18 | 75 (≈ 288 µM) | 11 | 150 (≈ 576 µM) |
| C=CCCCCCCCCc1nc2ccccc2[nH]1 | 16 | 75 (≈ 293 µM) | 22 | 75 (≈ 293 µM) | 20 | 150 (≈ 585 µM) | 18 | 150 (≈ 585 µM) | 19 | 75 (≈ 293 µM) | 14 | 150 (≈ 585 µM) | 7 | 75 (≈ 293 µM) | 18 | 75 (≈ 293 µM) | 13 | 150 (≈ 585 µM) |
| CCCCCCCC/C=C/CCCCCCCc1ncc[nH]1 | 11 | 75 (≈ 246 µM) | 19 | 37.5 (≈ 123 µM) | 15 | 150 (≈ 493 µM) | 11 | 150 (≈ 493 µM) | 18 | 75 (≈ 246 µM) | 12 | 150 (≈ 493 µM) | 4 | 75 (≈ 246 µM) | 17 | 150 (≈ 493 µM) | 12 | 150 (≈ 493 µM) |
| CCCCCC[C@@H](O)C/C=C\CCCCCCCc1nc2cc([N+](=O)[O-])ccc2[nH]1 | 12 | 37.5 (≈ 90.2 µM) | 21 | 37.5 (≈ 90.2 µM) | 19 | 37.5 (≈ 90.2 µM) | 16 | 37.5 (≈ 90.2 µM) | 19 | 37.5 (≈ 90.2 µM) | 16 | 37.5 (≈ 90.2 µM) | 9 | 37.5 (≈ 90.2 µM) | 19 | 37.5 (≈ 90.2 µM) | 15 | 75 (≈ 180 µM) |
| CCCCC/C=C\CC[C@H](O)CCCCCCCc1nc2ccccc2[nH]1 | 12 | 75 (≈ 202 µM) | 19 | 75 (≈ 202 µM) | 19 | 150 (≈ 405 µM) | 17 | 150 (≈ 405 µM) | 18 | 75 (≈ 202 µM) | 14 | 150 (≈ 405 µM) | 8 | 75 (≈ 202 µM) | 17 | 75 (≈ 202 µM) | 11 | 150 (≈ 405 µM) |
| CCCCCCCC/C=C/CCCCCCCc1nc2cc(Cl)ccc2[nH]1 | 15 | 37.5 (≈ 96.4 µM) | 18 | 75 (≈ 193 µM) | 20 | 37.5 (≈ 96.4 µM) | 18 | 75 (≈ 193 µM) | 18 | 37.5 (≈ 96.4 µM) | 15 | 37.5 (≈ 96.4 µM) | 9 | 37.5 (≈ 96.4 µM) | 19 | 37.5 (≈ 96.4 µM) | 16 | 75 (≈ 193 µM) |
| CCCCCC[C@@H](O)C/C=C\CCCCCCCc1nc2ccccc2[nH]1 | 12 | 75 (≈ 202 µM) | 21 | 75 (≈ 202 µM) | 19 | 150 (≈ 405 µM) | 17 | 150 (≈ 405 µM) | 19 | 75 (≈ 202 µM) | 16 | 150 (≈ 405 µM) | 8 | 75 (≈ 202 µM) | 19 | 75 (≈ 202 µM) | 13 | 150 (≈ 405 µM) |
